High-throughput results: PubChem BioAssay, several laboratories
Rpn11 inh: blocks the human proteasome subunit Rpn11. inhibition, % at 20 µM. human 26S proteasome, Ub4-pepOG fluorescence polarization; 20S core pre-blocked with epoxomicin. AID 588493. 360,000 tested, 0.59% active. O00487;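 active means inhibition at 20 µM, scaled to each plate's controls, above about 33%, limit read from the data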
CSN deneddyl inh: inhibitors of human CSN-mediated cullin deneddylation | Q92905 | Purified CSN, SCF-Nedd8-OG deneddylation, fluorescence polarization | inhibition, % at 12.5 µM | AID 651999 | 360,000 tested, 0.38% active;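 active means pattern-corrected inhibition above about 35%, with an unprinted fluorescence ratio check between 0.5 and 1.5, limit read from the data, passing the limit was not always enough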
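Assay system: purified human Csn5 enzyme expressed in HEK293T cells; Input: 0.24 nM Csn5 enzyme, final concentration; Reagent: 10 nM SCFSkp2-Nedd8OG; Compound dosing: 12.5 µM single point; Times: reaction 90 min, room temperature; Technique: fluorescence polarization readout.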
SENP1 FRET inh: SENP1 (human) catalytic domain inhibition; recombinant SENP1 catalytic domain, CyPet-SUMO1-YPet FRET cleavage; inhibition, % at 10 µM; 360,000 tested, 0.21% active;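 active means inhibition at least 30% at 10 µM, raw YFP signal under a set limit, fluorescence ratio 0.5 to 1.5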
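Compound: 10 µM single point, 0.5% DMSO; Test system: hSENP1 catalytic domain, recombinant; Timing: 50 min reaction at room temperature; Technique: FRET, CFP and YFP emission; Control set: no-enzyme wells low, DMSO-plus-enzyme wells high control.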
TPT1 inhibitor: C. albicans TPT1 enzyme inhibition. recombinant caTPT1, FP RNA substrate dephosphorylation. inhibition, % at 5 µM. 300,000 tested, 0.81% active. AID 1962;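 active means inhibition above the mean of all tested compounds plus 3 SD, set per screening campaign, cut at about 24% in these data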
HNF4A DNA FP: change in binding of human HNF4 alpha to DNA. P41235. HNF4a-FITC DNA binding, fluorescence polarization, 1 h. activity change, % at 10 µM. 360,000 tested, 0.3% active. AID 1224865; in the data active means activity change above about 30%, passing the limit was not always enough
ATG4B inhibitor: inhibitors of human ATG4B cysteine protease; inhibition, % at 8.33 µM; 340,000 tested, 0.51% active; Q9Y4P1; ATG4B cleavage of LC3-PLA2, NBD-HPC fluorescence, 1 h; AID 504462; in the data active means inhibition above about 40%
Target sequence (Q9Y4P1 whole entry, looked up): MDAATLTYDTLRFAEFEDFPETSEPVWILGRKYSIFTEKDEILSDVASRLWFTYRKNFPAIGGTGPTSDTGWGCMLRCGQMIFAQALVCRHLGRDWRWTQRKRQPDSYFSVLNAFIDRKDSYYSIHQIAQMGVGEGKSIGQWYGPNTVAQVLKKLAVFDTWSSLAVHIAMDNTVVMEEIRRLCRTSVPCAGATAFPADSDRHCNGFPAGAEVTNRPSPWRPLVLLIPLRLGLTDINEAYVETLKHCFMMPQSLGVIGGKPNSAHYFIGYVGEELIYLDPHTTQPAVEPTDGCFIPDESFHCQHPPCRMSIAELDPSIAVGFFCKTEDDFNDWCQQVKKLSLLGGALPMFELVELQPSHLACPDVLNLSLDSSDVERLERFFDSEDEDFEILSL
SENP1 conf: SENP1 (human) inhibition, single concentration confirmation. AID 651678. shares compounds with SENP1 FRET inh. 520 tested, 34% active. inhibition, % at 10 µM. recombinant SENP1, CyPet-SUMO1-YPet FRET cleavage; in the data active means inhibition mostly above about 35%, no sharp cut-off; inactive means mostly below about 32%
SENP1 kin conf: confirmation of human SENP1 SUMO protease inhibitors, kinetic | shares compounds with SENP1 FRET inh | recombinant SENP1, CyPet-SUMO1-YPet FRET kinetic cleavage | inhibition, % at 10 µM | 520 tested, 26% active; in the data active means inhibition mostly above about 32%, no sharp cut-off; inactive means mostly below about 29%
A number is an active result; n = inactive; x = no result given. Rows were chosen to be rich in hits. Some 2% of all compounds tested hit in one or more screens of this group.

SMILES	Rpn11 inh	CSN deneddyl inh	SENP1 FRET inh	TPT1 inhibitor	HNF4A DNA FP	ATG4B inhibitor	SENP1 conf	SENP1 kin conf
COc1cccc(-c2nc3nc(C)cc(C)n3c2Nc2c(C)cccc2C)c1	x	n	64	x	53	x	36	n
Cc1cc(Br)ccc1-n1[nH]c(C)c(C=Nc2cccc3nsnc23)c1=O	n	n	40	n	n	n	n	n
O=C(c1ccc2ccccc2c1)c1cccc(F)c1C(=O)O	n	n	n	x	n	x	x	x
N#CCSc1ccccc1NC(=O)CN1C(=O)C(=O)N(Cc2ccccc2)C1=O	n	n	38	x	n	n	n	n
C=CCSc1nnc2c(n1)OC(c1cccnc1)Nc1ccccc1-2 (stereo not given)	n	n	n	n	n	n	x	x
COc1cc(/C=C/c2ccc3c([N+](=O)[O-])cccc3n2)ccc1OCC(=O)O	n	n	54	n	n	n	n	n
CC(=O)c1ccc(NC(=O)CCc2nc3sc4c(c3c(=O)[nH]2)CCCC4)cc1	n	n	n	n	n	n	x	x
CCOC(=O)N/N=C/c1ccc(F)cc1F	n	n	n	n	n	n	x	x
CCOCCCNS(=O)(=O)c1ccc(NC(=O)CN2C(=O)c3ccccc3C2=O)cc1	n	n	29	n	n	n	n	n
Cc1cccc(/C=N/n2c(-c3ccccc3)n[nH]c2=S)c1O	n	n	31	n	n	n	n	n
Cc1cc(C)n2c(Nc3c(C)cccc3C)c(-c3ccccn3)nc2n1	x	n	63	x	n	x	n	n
Cc1ccc2nc(SCC(=O)Nc3ccccc3N3CCOCC3)c(C#N)cc2c1	n	n	33	n	n	n	n	n
O=C(NCC(F)(F)F)c1ccc(S(=O)(=O)Nc2ccccc2N2CCCC2)cc1	91	73	30	x	n	n	n	n
O=C(COC(=O)/C=C/c1ccccc1[N+](=O)[O-])Nc1ccc(S(=O)(=O)N2CCOCC2)cc1	n	n	n	x	n	n	x	x
C=CCOC(=O)C1=C[C@@H](c2coc3ccccc3c2=O)C[C@@H](OCCCCO)O1	n	n	n	n	n	n	x	x
CN(C)NC(=S)Nc1ccc2nc(-c3ccccn3)c(-c3ccccn3)nc2c1	n	n	59	n	n	n	38	n
COc1cc(/C=C2/C(=N)N3C(SC)=NSC3=NC2=O)ccc1OC(=O)c1ccco1	n	n	n	n	n	n	x	x
CN(C)c1ccc(/C=N/NC(=O)c2cccc(C(=O)N/N=C/c3ccc(N(C)C)cc3)n2)cc1	n	n	38	n	n	n	n	n
Cc1ccc(CSCc2ccc(C(=O)O)o2)cc1	n	n	n	n	n	n	x	x
Cc1nc(-c2ccc(F)cc2)c(CC(=O)N2CCN(S(=O)(=O)c3cccc([N+](=O)[O-])c3)CC2)s1	n	n	35	x	n	n	n	n
COc1ccc(CC(=O)N(CCC2=CCCCC2)c2c(N)n(Cc3ccccc3)c(=O)[nH]c2=O)cc1OC	n	n	n	n	n	n	x	x
COC12CC(=O)C(C(C)=O)=C(O)C1(C)c1c(O)c(C)c(O)c(C(C)=O)c1O2 (stereo not given)	x	43	33	x	65	x	n	n
O=C(N/N=C(\CC(=O)c1cccs1)C(F)(F)F)c1ccncc1	n	n	40	n	n	n	50	38
CC(C)=CCN1CCN(Cc2cn[nH]c2C2CCCCC2)CC1CCO (stereo not given)	x	x	x	n	x	n	x	x
CC(C)(C)c1ccc(C(=O)N2CCC2(C)C(=O)NS(=O)(=O)c2ccc(C#N)cc2)cc1 (stereo not given)	n	n	n	x	n	x	x	x
COC(=O)CCCC1=CC2=CC(=O)C(C)(OC(=O)C3CCCC3)C(=O)C2=CO1 (stereo not given)	x	x	x	n	x	n	x	x
Cc1cc(N2CCN(c3nc(-c4ccc([N+](=O)[O-])cc4)cs3)CC2)c2ccccc2n1	n	n	45	n	n	n	n	n
C#CCOCCOCCOCCNc1nc(N2CCN(C(=O)CCCCCCCCCCNC(=O)[C@@H](CCC(=O)O)n3cc(CCCCCN)nn3)CC2)nc(N2CCN(C(=O)CCCCCCCCCCNC(=O)[C@H](CCCCN)n3cc(C[C@@H](C)CC)nn3)CC2)n1	n	n	n	n	n	n	x	x
